Screening data (PubChem)
Beta apoptosis = blocks beta cell apoptosis; INS-1E cytokine-induced death, ATP luminescence, 48 h; percent of positive-control rescue, neutral wells zero; protection from apoptosis, % (test concentration not listed); actives 0.8% (n = 300,000);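 active = Every replicate reaches about 75%, or at least half do and their mean reaches it too, limit read from the data; inconclusive = At least half of replicates reach the limit but their mean does not; inactive = Under half of replicates reach the limit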;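 also: 0% = cytokine-treated negative control wells and 100% = positive control rescue; higher means more ATP so stronger rescue from cytokine killing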
CSC inhib = blocks cancer stem cells; cancer stem cell-like cells viability, luminescence; inhibition, % at 7.5 µM; actives 1.1% (n = 300,000); in the data active = inhibition above about 75%; inconclusive = no clear call, values can overlap the other calls; tested in HMLE shEcad cells
Mdm2-MdmX inh = inhibitors of human Mdm2/MdmX interaction. inhibition, % at 8 µM. actives 3% (n = 330,000). O15151+Q00987. SaOS-2 split-luciferase Mdm2/MdmX complementation, luminescence;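 active = inhibition of at least 50% at 8 µM in the primary screen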
Target sequence (O15151 whole entry, looked up): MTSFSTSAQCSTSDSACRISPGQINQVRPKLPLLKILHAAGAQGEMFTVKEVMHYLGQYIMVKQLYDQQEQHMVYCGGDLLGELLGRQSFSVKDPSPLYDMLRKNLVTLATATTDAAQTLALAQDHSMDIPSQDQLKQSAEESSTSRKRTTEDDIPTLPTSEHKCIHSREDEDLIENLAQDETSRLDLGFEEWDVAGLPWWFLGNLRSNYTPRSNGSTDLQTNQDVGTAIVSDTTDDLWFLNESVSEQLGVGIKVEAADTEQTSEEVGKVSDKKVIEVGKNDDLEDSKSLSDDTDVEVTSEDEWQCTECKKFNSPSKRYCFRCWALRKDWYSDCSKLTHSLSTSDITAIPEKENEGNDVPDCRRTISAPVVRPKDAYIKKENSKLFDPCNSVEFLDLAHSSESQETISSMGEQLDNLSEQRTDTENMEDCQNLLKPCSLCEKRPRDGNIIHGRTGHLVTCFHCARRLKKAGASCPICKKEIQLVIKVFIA
Target sequence (Q00987 whole entry, looked up): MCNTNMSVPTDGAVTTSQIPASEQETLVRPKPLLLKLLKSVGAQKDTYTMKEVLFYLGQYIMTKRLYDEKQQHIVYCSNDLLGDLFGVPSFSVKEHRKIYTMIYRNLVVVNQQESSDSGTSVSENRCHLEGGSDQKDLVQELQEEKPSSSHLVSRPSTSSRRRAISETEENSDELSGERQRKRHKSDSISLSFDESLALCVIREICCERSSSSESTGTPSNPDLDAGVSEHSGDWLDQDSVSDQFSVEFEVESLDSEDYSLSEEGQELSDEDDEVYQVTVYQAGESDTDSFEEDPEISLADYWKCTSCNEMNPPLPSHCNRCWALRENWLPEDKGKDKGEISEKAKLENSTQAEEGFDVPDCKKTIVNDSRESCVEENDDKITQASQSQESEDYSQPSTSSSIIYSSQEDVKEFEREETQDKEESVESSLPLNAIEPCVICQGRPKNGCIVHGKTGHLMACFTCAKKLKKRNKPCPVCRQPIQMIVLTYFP
Calb FLC = affects C. albicans growth with fluconazole; C. albicans CaCi-2 (fluconazole-resistant clinical isolate) + fluconazole, Alamar Blue growth, 48 h; AID 1979; actives 0.57% (n = 300,000); growth inhibition, % (concentration not given with the values);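 active = growth inhibition above about 58% in most replicates, limit read from the data, passing the limit was not always enough; inconclusive = exactly half the replicates above a set limit; inactive = most replicates below a set limit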;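 also: all wells also contain fluconazole at 8 µg/ml as a sub-toxic cotreatment; 0% = median of DMSO wells and 100% = median of geldanamycin control wells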
NLRP3 yeast inh = blocks the NALP3 inflammasome reconstituted in yeast; actives 0.39% (n = 330,000); inhibition, % at 10 µM; Yeast reconstituted NLRP3/ASC/caspase-1, beta-gal luminescence, 24 h;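 active = inhibition of 50% or more; inactive = inhibition below 50%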;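 also: plate controls were induced DMSO wells for no effect and uninduced yeast grown without galactose for full effect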
T cruzi repl = blocks replication of Trypanosoma cruzi; inhibition, % (no concentration beside the values); T. cruzi beta-gal in NIH3T3, luminescence, 90 h; AID 1885; actives 1.4% (n = 300,000);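 active = mean inhibition across valid replicates above about 55%, limit read from the data; inconclusive = mean below that limit but half or more replicates reach it; inactive = mean below it, under half of replicates reach it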;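 also: signal also drops with host cell toxicity which is not excluded here; 0% = plate median of DMSO wells and 100% = zero luminescence signal; higher percent means less beta-gal luminescence so fewer parasites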
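System: NIH/3T3 fibroblasts plus reporter T. cruzi. Medium: DMEM plus 2% FBS. Probe or stimulus: 5000 reporter trypomastigotes per well. Compound: single 50 nL compound addition per well in DMSO. Incubation: co-culture of at least 90 h after 3 h attachment. Detection: GalScreen β-gal luminescence, detergent lysis, 60 min. Evaluation: parasite load inhibition, %.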
The depositor's hits bear a star; ? = inconclusive; / = not tested or not shown. A selection: hits, their analogues and other compounds. The true share with any hit is near 5.3%.

SMILES | Beta apoptosis | CSC inhib | Mdm2-MdmX inh | Calb FLC | NLRP3 yeast inh | T cruzi repl
Cc1nn(-c2ccccc2)c(Cl)c1/C=N/Nc1nc2ccccc2n1C | 26 | 25 | -93 | 13 | 24 | 55*
C/C(=N\NC(=O)c1ccccc1N)c1ccc(NC(=O)Cc2ccccc2)cc1 | 2 | -7 | -5 | 3 | 3 | -7
OCCC1CN(Cc2cc3c(cc2Cl)OCO3)CCN1Cc1ccccc1 (stereo not given) | 0 | 18 | 8 | -68 | 19 | 59*
Nc1nc(CN2CCCCCC2)nc(Nc2ccc(F)cc2)n1 | -7 | 3 | 9 | -4 | 11 | -2
O=C(Cc1ccc(-n2c(=O)c3ccccc3n(Cc3ccccc3Cl)c2=O)cc1)NCC1CCCO1 (stereo not given) | -4 | -11 | 4 | -4 | 6 | -1
CNC(=O)c1ccc2c(c1)nnn2C | -6 | -9 | 6 | 106* | 18 | -7
O=S(=O)(NCC(c1ccc2c(c1)OCO2)N1CCOCC1)c1ccccc1 (stereo not given) | -1 | -7 | 11 | 3 | 11 | -2
Cc1sc2nc(SCc3ccc(C(=O)O)cc3)n(Cc3ccco3)c(=O)c2c1C | 8 | -12 | 20 | -2 | 2 | 61*
O=C(C1=C[C@H](C2CCCCC2)C[C@H](OCCCCO)O1)N1CCN(Cc2ccc3c(c2)OCO3)CC1 | 4 | 13 | 7 | 15 | 18 | 56*
C/C(=N\NC(N)=S)c1cc(-c2ccccc2)c(-c2ccccc2)s1 | / | 99* | 24 | 5 | 47 | 53
O=C(CSc1nc(-c2ccco2)cc(C(F)(F)F)n1)Nc1ccccc1C(F)(F)F | 8 | 75* | 35 | -3 | -6 | -14
O=C(/C=C/c1ccc(N2CCC(c3ccccc3)=N2)cc1)c1ccccc1 | 7 | 92* | -12 | 38 | -8 | 11
CC(C)Oc1ccc(CNC(=O)CC(c2ccccc2)c2cc(Cl)ccc2O)cc1 (stereo not given) | 15 | 97* | -2 | 31 | 9 | 56*
COc1cc(OC)c2c(C)cc(=O)oc2c1C(CCN1CCOCC1)c1ccc2c(c1)OCO2 (stereo not given) | -4 | 1 | 10 | 4 | 14 | 14
COc1cccc(C2/C(=C(\O)c3ccc4c(c3)OCCO4)C(=O)C(=O)N2Cc2cccnc2)c1 (stereo not given) | -1 | 3 | 21 | 4 | 7 | -4
Cc1cccc(C(=O)NC(=S)NNC(=O)Cc2ccccc2)c1 | 10 | -7 | 20 | 95* | 21 | -22
Cc1ccc(C(=O)c2coc3c2C(=O)C(=O)c2ccccc2-3)cc1 | 1 | 71 | -72 | 80* | -10 | 2
Cc1cccc(C(=O)NC(=S)NCc2ccccc2)c1 | 1 | 1 | 11 | 2 | 13 | -8
O/N=C/c1ccc2cccc(OCc3ccccc3)c2n1 | -3 | 1 | 16 | 11 | 26 | -7
Cn1c2ccccc2c2c(C(=O)N3CCN(c4ccccc4)CC3)cn(C3CCCC3)c(=O)c21 | 7 | 56 | 9 | 31 | 11 | 1
COc1cccc(-n2c(SCC(=O)Nc3sc4c(c3C(N)=O)CCC4)nc3ccccc3c2=O)c1 | -2 | -3 | 33 | -11 | -15 | 59*
COc1ccc(OC(C)C(=O)NCc2cccnc2)cc1 (stereo not given) | -19 | -8 | 6 | -3 | -6 | -6
CC1Nc2ccc(C(=O)NC3CCCCC3)cc2NC1=O (stereo not given) | 0 | -10 | 7 | -1 | 26 | 1
CC(C)(C)[C@H]1CCC(=O)N([C@H](CSc2ccc(Br)cc2)Cc2ccccc2)CC1 | 5 | 2 | 38 | / | 9 | /
COc1ccc2c(c1)cc(C(=O)N[C@H](C(=O)N1CCC[C@H]1C(=O)O)C(C)C)n2C | -3 | 11 | -12 | -7 | 2 | -14
SMILES | Beta apoptosis | CSC inhib | Mdm2-MdmX inh | Calb FLC | NLRP3 yeast inh | T cruzi repl
Cc1cc(C(=O)NNc2ccc(F)cc2)no1 | -3 | 96* | 6 | -8 | 28 | 16
CN(C)CCCNC(=O)c1ccc(Cl)c(S(=O)(=O)N(C)c2ccccc2)c1 | -2 | -12 | 11 | -5 | 14 | 65*
COc1cccc(OCc2nc3ccccc3c(=O)n2N)c1 | -8 | -3 | -9 | 108* | 20 | -6
Cc1ccccc1NC(=O)COc1ccc(Br)cc1C | -3 | -8 | 0 | -17 | 25 | -5
CC(C)(C)c1cc[n+](C2=C([O-])c3ccccc3C(=O)/C2=N\S(=O)(=O)c2ccccc2)cc1 | 82* | 27 | 29 | 7 | 26 | 13
COc1ccccc1C(CC(=O)Nc1ccc(Cl)cc1)c1ccc(OC(C)C)cc1 (stereo not given) | 17 | -1 | 18 | 6 | 17 | 46
CC(C)CCNc1ncnc2c1nnn2Cc1ccccc1Cl | 7 | / | 16 | -20 | 19 | -3
COc1ccc(CCNC(=O)c2cc3c(=O)n4ccccc4nc3n(CCN3CCOCC3)c2=N)cc1 | 64 | -7 | -9 | 5 | 12 | 7
O=C1CC(C(=O)O)S/C(=N\NC(=O)c2ccccc2)N1 (stereo not given) | 1 | -9 | 19 | 7 | -4 | -19
O=C(O)CN1C(=O)/C(=C\c2cc(Br)ccc2OCc2ccc(Cl)cc2)SC1=S | -5 | 98* | / | 0 | / | -19
CC(C)C(=O)Nc1nnc(NC(=S)Nc2ccccc2)s1 | 7 | -5 | 0 | 2 | 24 | -15
COC(=O)c1c(C)n(-c2ccccc2)c2ccc(O)cc12 | -2 | 13 | 27 | 92* | 24 | 14
CC1CCN(CCCNC(=O)c2cc3c(Cl)nc4ccccc4c3s2)CC1 | -7 | 10 | 16 | -2 | 17 | 56*
CCCCN(CC)S(=O)(=O)c1ccc(C(=O)Nc2nnc(-c3cccs3)o2)cc1 | 1 | 41 | 29 | -4 | 8 | 63*
CCCCCCNC(=O)c1c(O)c2cccc3c2n(c1=O)CCC3 | -1 | 21 | -15 | 2 | 17 | 27
Cc1cc2ccccn2c1C(=O)c1ccc(S(=O)(=O)N(C)C)cc1 | 1 | -6 | 1 | 1 | 14 | 6
O=C(Oc1ccccc1C(=O)N1CCOCC1)c1ccc(Br)cc1 | -1 | -2 | 0 | 3 | 10 | -15
CSc1oc(-c2cccs2)nc1S(=O)(=O)c1ccccc1 | -6 | -12 | 4 | -5 | -12 | 5
COc1ccc(COCC(O)CN2CCC(CN3C(=O)c4cccc5cccc(c45)C3=O)CC2)cc1OC (stereo not given) | 27 | -3 | 15 | 7 | 4 | 40
CCCC(=O)Nc1ccc(C(=O)COC(=O)C2CC2C)cc1 (stereo not given) | -4 | / | -65 | / | 25 | /
COCCSc1nnc(NC(=O)CS(=O)(=O)c2ccc(C)cc2)s1 | 0 | / | -2 | 0 | -4 | 7
Cc1cc(Nc2ccccc2)nc(-c2ccccc2O)n1 | 6 | 80* | -18 | -4 | 7 | -5
COc1c(C)cc(C(=O)C2CCCN(C(=O)Cn3nc(C)nc3C)C2)cc1C (stereo not given) | -3 | -5 | -7 | -1 | -16 | -2
O=[N+]([O-])c1nn(-c2ccc3c(c2)OCCO3)n(O)c1=NC1CCCC1 | 19 | -5 | -100 | 9 | 2 | 90*
